Converted amounts (≈) assume the structure as drawn. The source made the active and inactive calls. No cut-off for these calls is given here.
Experiments:
Type in all cases: functional
Staphylococcus aureus = assay: Antimicrobial activity against Staphylococcus aureus at 400 ug/ml after 48 hrs by disc-diffusion assay; details: for zone of inhibition at 400 µg/mL: read-out: IZ
How it was run: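 Bacteria were grown 2.5 h in nutrient broth and spread evenly over dried agar plates. Sterile 6 mm paper discs were impregnated with 400 µg/mL compound and placed on the inoculated surface. A DMF solvent-only disc served as negative control and chloramphenicol as reference. Plates were incubated at 37 °C and inhibition zone diameter (mm) was read at 48 h.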

Salmonella typhi = assay: Antimicrobial activity against Salmonella typhi at 400 ug/ml after 48 hrs by disc-diffusion assay; details: for inhibition zone (IZ): Salmonella enterica subsp. enterica serovar Typhi; for zone of inhibition at 400 µg/mL: Salmonella enterica, read-out: IZ
How it was run: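 Disc diffusion. A few colonies were grown in nutrient broth for 2.5 h, then spread evenly on dried agar plates. Sterile 6 mm paper discs impregnated with compound were placed on the surface. Plates were incubated at 37 °C and the inhibition zone diameter in mm was read at 48 h. A DMF-only disc served as the negative control and chloramphenicol as the standard.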

Bacillus anthracis = assay: Antimicrobial activity against Bacillus anthracis at 400 ug/ml after 48 hrs by disc-diffusion assay; details: for zone of inhibition at 400 µg/mL: read-out: IZ
Aspergillus niger = assay: Antimicrobial activity against Aspergillus niger after 72 hrs by broth dilution assay
How it was run: (§1)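 Tube broth dilution in Sabouraud's Dextrose medium. Compound was dissolved in DMF and tested over 15.62 to 8000 µg/mL. Tubes were inoculated with fungal culture suspension and incubated at 25 °C for 72 h alongside a control. MIC was taken as the lowest concentration giving no turbidity.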

Candida albicans = assay: Antimicrobial activity against Candida albicans after 72 hrs by broth dilution assay; how it was run: as §1
Aspergillus fumigatus = assay: Antimicrobial activity against Aspergillus fumigatus after 72 hrs by broth dilution assay; how it was run: as §1

Structure (SMILES)	zone of inhibition at 400 µg/mL (Staphylococcus aureus)	inhibition zone (IZ) (Salmonella typhi)	zone of inhibition at 400 µg/mL (Bacillus anthracis)	MIC (Aspergillus niger)	MIC (Candida albicans)	inhibition zone (IZ) (Staphylococcus aureus)	inhibition zone (IZ) (Bacillus anthracis)	zone of inhibition at 400 µg/mL (Salmonella typhi)	MIC (Aspergillus fumigatus)
COc1cc([C@@H]2[C@H](Cl)C(=O)N2NC(=O)CC(=O)Nc2ccccc2Cl)ccc1OC(C)=O	12 mm	inactive	21 mm	1000 µg/mL (≈ 2.08 mM)	500 µg/mL (≈ 1.04 mM)				
OC(Cn1cncn1)(Cn1cncn1)c1ccc(F)cc1F [FLUCONAZOLE]		inactive		2000 µg/mL (≈ 6.53 mM)	250 µg/mL (≈ 0.816 mM)	inactive	inactive		
COc1cc([C@@H]2[C@H](Cl)C(=O)N2NC(=O)CC(=O)Nc2ccc([N+](=O)[O-])cc2)ccc1OC(C)=O		inactive	12 mm	4000 µg/mL (≈ 8.15 mM)	1000 µg/mL (≈ 2.04 mM)	inactive			
O=C1[C@@H](Cl)[C@@H](c2cc(/N=N/c3cccc([N+](=O)[O-])c3)ccc2O)N1c1ccccc1	24 mm		31 mm	4000 µg/mL (≈ 9.46 mM)	1000 µg/mL (≈ 2.37 mM)			18 mm	
O=C(N[C@H](CO)[C@H](O)c1ccc([N+](=O)[O-])cc1)C(Cl)Cl [CHLORAMPHENICOL]	32 mm		34 mm	inactive	inactive			36 mm	inactive
O=C1[C@@H](Cl)[C@@H](c2cc(/N=N/c3cccc([N+](=O)[O-])c3)ccc2O)N1c1ccc(F)cc1	29 mm		28 mm	500 µg/mL (≈ 1.13 mM)	62.5 µg/mL (≈ 0.142 mM)			21 mm	
O=C1[C@@H](Cl)[C@@H](c2cc(/N=N/c3ccc([N+](=O)[O-])cc3)ccc2O)N1c1ccccc1	8 mm	inactive	10 mm	4000 µg/mL (≈ 9.46 mM)	2000 µg/mL (≈ 4.73 mM)				inactive
O=C1[C@@H](Cl)[C@@H](c2cc(/N=N/c3cccc([N+](=O)[O-])c3)ccc2O)N1c1ccc(Cl)cc1	30 mm		32 mm	1000 µg/mL (≈ 2.19 mM)	125 µg/mL (≈ 0.273 mM)			27 mm	
COc1cc([C@@H]2[C@H](Cl)C(=O)N2NC(=O)CC(=O)Nc2ccc(Cl)cc2)ccc1OC(C)=O	30 mm		34 mm	1000 µg/mL (≈ 2.08 mM)	31.2 µg/mL (≈ 0.0651 mM)			29 mm	
O=C1[C@@H](Cl)[C@@H](c2cc(/N=N/c3ccc([N+](=O)[O-])cc3)ccc2O)N1c1ccc(Br)cc1		inactive	8 mm	4000 µg/mL (≈ 7.97 mM)	4000 µg/mL (≈ 7.97 mM)	inactive			inactive
O=C1[C@@H](Cl)[C@@H](c2cc(/N=N/c3ccc([N+](=O)[O-])cc3)ccc2O)N1c1ccc(F)cc1		inactive	12 mm	4000 µg/mL (≈ 9.07 mM)	2000 µg/mL (≈ 4.54 mM)	inactive			
COc1cc([C@@H]2[C@H](Cl)C(=O)N2NC(=O)CC(=O)Nc2cccc(Cl)c2)ccc1OC(C)=O	26 mm		22 mm	2000 µg/mL (≈ 4.16 mM)	125 µg/mL (≈ 0.26 mM)			17 mm	
COc1cc([C@@H]2[C@H](Cl)C(=O)N2NC(=O)CC(=O)Nc2ccccc2[N+](=O)[O-])ccc1OC(C)=O	11 mm	inactive	17 mm	4000 µg/mL (≈ 8.15 mM)	2000 µg/mL (≈ 4.07 mM)				
COc1cc([C@@H]2[C@H](Cl)C(=O)N2NC(=O)CC(=O)Nc2cccc([N+](=O)[O-])c2)ccc1OC(C)=O	27 mm		33 mm	2000 µg/mL (≈ 4.07 mM)	62.5 µg/mL (≈ 0.127 mM)			31 mm	
COc1cc([C@@H]2[C@H](Cl)C(=O)N2NC(=O)CC(=O)Nc2ccccc2)ccc1OC(C)=O	10 mm	inactive		4000 µg/mL (≈ 8.97 mM)	1000 µg/mL (≈ 2.24 mM)		inactive		
O=C1[C@@H](Cl)[C@@H](c2cc(/N=N/c3cccc([N+](=O)[O-])c3)ccc2O)N1c1ccc(Br)cc1	11 mm		17 mm	4000 µg/mL (≈ 7.97 mM)	inactive			8 mm	
O=C1[C@@H](Cl)[C@@H](c2cc(/N=N/c3ccc([N+](=O)[O-])cc3)ccc2O)N1c1ccc(Cl)cc1	17 mm		21 mm	2000 µg/mL (≈ 4.37 mM)	250 µg/mL (≈ 0.547 mM)			10 mm	inactive
